Many of the other results were omitted from the sample, so hits are more common in it than they were.
T cruzi growth-1: T. cruzi proliferation inhibition; T. cruzi beta-gal in NIH3T3, GalScreen luminescence, 90 h; inhibition, % at 8.34 µM; 77,000 tested, 5.9% active;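 active = mean inhibition above about 93%, with at least 55% of replicates each passing it, limit read from the data, passing the limit was not always enough; inconclusive = only one of those two conditions holds; inactive = neither condition holds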
GASC1 inh: blocks human GASC-1 (KDM4C) demethylase activity; Q9H3R0; 96,000 tested, 0.15% active; GST-KDM4C 2-372, H3K9me3 peptide, LANCE TR-FRET; inhibition, % at 12.5 µM;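 active = mean replicate inhibition above about 25%, with at least 55% of replicates also reaching it, limit read from the data, passing the limit was not always enough; inconclusive = only one of those two conditions met; inactive = neither condition met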
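System – N-terminal GST-fused human GASC-1 (KDM4C) fragment, residues 2-372 · Input – enzyme final amount 10 nM · Technique – LANCE TR-FRET, Eu antibody, ULight-streptavidin, EDTA, ex 340 nm, em 618/671 nm · Medium – HEPES buffer, pH 7.5, plus ascorbate · Incubation – enzyme reaction 30 min, then detection 60 min, both room temperature · Reagent – H3K9me3 peptide with Fe(II)/2OG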
IDH1 mut inh: blocks human IDH1 R132H reductase activity. O75874. diaphorase/resazurin fluorescence, 60 min. inhibition, % at 10 µM. 70,000 tested, 0.18% active; in the data active = inhibition above about 34%; inconclusive = no clear call, values can overlap the other calls; inactive = below about 11%
Target sequence (O75874 whole entry R132H): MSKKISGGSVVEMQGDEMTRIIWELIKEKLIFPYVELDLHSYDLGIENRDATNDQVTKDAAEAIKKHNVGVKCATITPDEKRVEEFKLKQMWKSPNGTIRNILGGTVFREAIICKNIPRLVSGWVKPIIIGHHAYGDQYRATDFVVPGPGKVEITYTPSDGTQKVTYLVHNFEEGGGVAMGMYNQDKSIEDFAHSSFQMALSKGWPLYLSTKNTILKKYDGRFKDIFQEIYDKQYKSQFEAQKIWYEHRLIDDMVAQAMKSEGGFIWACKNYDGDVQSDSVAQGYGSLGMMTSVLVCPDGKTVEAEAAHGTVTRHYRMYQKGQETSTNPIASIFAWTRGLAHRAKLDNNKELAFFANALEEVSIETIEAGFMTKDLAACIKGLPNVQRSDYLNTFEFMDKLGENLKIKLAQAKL
T cruzi growth-2: blocks T. cruzi growth in NIH3T3 host cells | shares compounds with T cruzi growth-1 | T. cruzi beta-gal in NIH3T3, GalScreen luminescence, 90 h | inhibition, % at 8.35 µM | 5,600 tested, 72% active | AID 651739;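 active = mean replicate inhibition above about 95% and at least 55% of replicates individually reaching it, limit read from the data; inconclusive = only one of the two criteria is met; inactive = neither criterion is met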
T cruzi growth-3: blocks T. cruzi growth in NIH3T3 host cells; T. cruzi beta-gal in NIH3T3, GalScreen luminescence, 90 h; inhibition, % at 2.09 µM; shares compounds with T cruzi growth-1; 5,600 tested, 21% active;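 active = mean inhibition above about 95%, with at least 55% of replicates also reaching it, limit read from the data; inconclusive = meets just one of the two conditions; inactive = meets neither condition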
NIH3T3 tox: NIH/3T3 (mouse) viability loss | cytotoxicity (signal decrease), % at 8.35 µM | 5,600 tested, 14% active | AID 651742 | NIH/3T3 viability, CellTiter-Glo ATP luminescence, 90 h | shares compounds with T cruzi growth-1;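 active = mean signal decrease across replicates above about 35% based on untreated-well scatter, with enough replicates individually passing, limit read from the data; inconclusive = no rule stated though some were filed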
3T3 cytotox 2: kills mouse NIH/3T3 fibroblasts; NIH/3T3 viability, CellTiter-Glo ATP luminescence, 90 h; shares compounds with T cruzi growth-1; 5,600 tested, 56% active; inhibition, % at 24.9 µM;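 active = mean loss of cell viability signal at or above a set limit, and enough replicates individually reaching it; inconclusive = meets only the mean limit or only the replicate share; inactive = meets neither condition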
Numbers stand for hits; i = inactive; ? = inconclusive; nt = no result given.

SMILES	T cruzi growth-1	GASC1 inh	IDH1 mut inh	T cruzi growth-2	T cruzi growth-3	NIH3T3 tox	3T3 cytotox 2
CCn1c(SCC(=O)Nc2ccccc2OC)nnc1-c1ccncc1	nt	nt	i	nt	nt	nt	nt
C[C@@H]1CN([C@@H](C)CO)S(=O)(=O)c2ccc(Br)cc2O[C@H]1CN(C)Cc1cccc(F)c1	?	i	nt	98	i	53	107
CO[C@H]1CN(C)C(=O)c2cc(NC(=O)CC(F)(F)F)ccc2OC[C@H](C)N(C(=O)c2ccccc2F)C[C@@H]1C	nt	i	nt	nt	nt	nt	nt
C[C@@H]1CN([C@@H](C)CO)S(=O)(=O)c2ccc(C#C[C@@H](C)O)cc2O[C@H]1CN(C)Cc1cccnc1	i	nt	nt	nt	nt	nt	nt
Cc1noc(C)c1NC(=O)N(C)C[C@H]1Oc2c(NS(=O)(=O)c3c(C)noc3C)cccc2C(=O)N([C@H](C)CO)C[C@H]1C	104.3	i	i	i	i	i	i
C[C@H](CO)N1C[C@H](C)[C@H](CN(C)C(=O)c2cccc(F)c2)Oc2cc(-c3ccncc3)ccc2S1(=O)=O	109	i	i	i	i	i	i
N#C[C@H]1[C@@H](c2ccc(C#Cc3ccccc3F)cc2)[C@H](CO)N1C(=O)C1CCC1	i	i	nt	nt	nt	nt	nt
CN(c1ccc(OCC(=O)O)cc1)S(=O)(=O)c1ccc(F)cc1	nt	nt	i	nt	nt	nt	nt
COc1ccccc1-c1ccc([C@@H]2[C@H](C#N)N(C(=O)C3CC3)[C@H]2CO)cc1	102	i	nt	i	i	i	47
N[C@H]1CC[C@H](CCn2cc(C3CCCCC3)nn2)O[C@@H]1CO	i	i	i	nt	nt	nt	nt
COc1ccccc1CC(=O)Nc1ccccc1C(=O)NC(C)(C)C	nt	nt	i	nt	nt	nt	nt
OC[C@@H]1[C@@H](c2ccc(C#Cc3cccnc3)cc2)[C@@H]2CN(Cc3ccccc3F)CCCCN12	112	i	nt	103	98	36	104
COc1ccc(S(=O)(=O)Nc2ccc3c(c2)C(=O)N([C@H](C)CO)C[C@H](C)[C@@H](CN(C)C(=O)NC(C)C)O3)cc1	i	i	i	nt	nt	nt	nt
COCC#Cc1ccc([C@@H]2[C@H](CO)N3CCCCN(S(=O)(=O)c4cccc(OC)c4)C[C@@H]23)cc1	107	i	nt	103	i	i	45
COc1ccc(-c2ccc3n(c2=O)C[C@H]2[C@H](CO)[C@@H](C(=O)N(C)C)N(CC4CCCC4)[C@@H]32)cc1	i	i	nt	nt	nt	nt	nt
C[C@@H]1CN([C@H](C)CO)S(=O)(=O)c2ccc(C3=CCCCC3)cc2O[C@H]1CN(C)Cc1cccnc1	nt	i	nt	nt	nt	nt	nt
C[C@@H]1CN([C@H](C)CO)C(=O)c2cccc(NC(=O)Nc3ccc(F)cc3)c2O[C@@H]1CN(C)Cc1ccc(Oc2ccccc2)cc1	i	i	i	nt	nt	nt	nt
COc1ccc(NC(=O)N2CCCCN3[C@H](CO)[C@@H](c4ccc(C#CCC(C)C)cc4)[C@H]3C2)cc1	122	i	nt	i	101	117	106
O=C(Nc1ccccc1F)N1CCCCN2[C@H](CO)[C@H](c3ccc(-c4cccnc4)cc3)[C@@H]2C1	113	i	nt	105	i	i	i
CC(=O)c1cccc(NC(=O)C(C)NS(=O)(=O)c2ccc(Br)cc2)c1 (stereo not given)	nt	nt	i	nt	nt	nt	nt
COC(=O)c1cc(OC)c(OC)cc1NC(=O)C(C)Oc1ccc(OC)cc1 (stereo not given)	nt	nt	i	nt	nt	nt	nt
C[C@@H]1CCCCO[C@@H](CN(C)S(=O)(=O)c2ccc(Cl)cc2)[C@@H](C)CN([C@@H](C)CO)C(=O)c2cc(NC(=O)C3CCCCC3)ccc2O1	108	i	i	108	i	i	?
C[C@@H]1CN([C@H](C)CO)C(=O)c2cccc(NC(=O)c3cnccn3)c2O[C@@H]1CN(C)Cc1ccc(Cl)c(Cl)c1	i	i	i	nt	nt	nt	nt
C[C@H](CO)N1C[C@H](C)[C@@H](CN(C)C(=O)Nc2ccc(C(F)(F)F)cc2)OCCCC[C@H](C)Oc2ccc(NC(=O)Nc3cccc4ccccc34)cc2C1=O	101.0	i	i	104.0	i	i	i
C[C@@H]1CN([C@H](C)CO)C(=O)c2cc(NC(=O)Nc3ccc(F)cc3)ccc2O[C@@H](C)CCCCO[C@H]1CN(C)C(=O)Nc1ccc(F)cc1	nt	i	i	nt	nt	nt	nt
SMILES	T cruzi growth-1	GASC1 inh	IDH1 mut inh	T cruzi growth-2	T cruzi growth-3	NIH3T3 tox	3T3 cytotox 2
Cc1ccc(S(=O)(=O)NCC(C)O)cc1-c1nnc2c3ccccc3c(C)nn12 (stereo not given)	nt	nt	i	nt	nt	nt	nt
COc1ccc(-c2ccc([C@@H]3[C@H](C#N)N(C(=O)c4cccc(F)c4)[C@H]3CO)cc2)cc1	103	i	nt	105	i	i	31
Cc1cc(C(=O)O)ccc1NC(=O)CNC(=O)C1CCCCC1	nt	nt	i	nt	nt	nt	nt
C[C@@H]1CN([C@H](C)CO)C(=O)c2cc(NC(=O)Nc3cccc4ccccc34)ccc2O[C@H]1CN(C)Cc1ccc(Cl)c(Cl)c1	102	i	i	102	96	43	29
C[C@H]1CN([C@@H](C)CO)C(=O)c2cc(/C=C/c3ccccc3)cnc2O[C@@H]1CN(C)C(=O)Nc1ccccc1F	126	i	i	108	107	i	i
C[C@@H]1CN([C@@H](C)CO)C(=O)c2cc(NC(=O)Nc3cccc4ccccc34)ccc2O[C@@H](C)CCCCO[C@H]1CN(C)C(=O)Nc1cccc2ccccc12	i	i	nt	nt	nt	nt	nt
C[C@H]1CN([C@@H](C)CO)S(=O)(=O)c2ccc(C#CCN(C)C)cc2O[C@@H]1CN(C)Cc1cccnc1	103.8	i	i	110.4	107.6	i	i
C[C@@H]1CCCCO[C@H](CN(C)S(=O)(=O)c2ccccc2)[C@H](C)CN([C@H](C)CO)C(=O)c2cc(NC(=O)Nc3ccc(C(F)(F)F)cc3)ccc2O1	i	i	i	nt	nt	nt	nt
C[C@H](CO)N1C[C@H](C)[C@@H](CN(C)Cc2ccc(Cl)c(Cl)c2)Oc2ccc(NC(=O)Nc3cccc4ccccc34)cc2C1=O	i	i	nt	nt	nt	nt	nt
O=C(CCCCCC(=O)Nc1ccccc1O)N/N=C/c1cc(Br)cs1	nt	nt	i	nt	nt	nt	nt
Fc1ccc(-c2cn3cccc(OCc4ccc(Cl)c(Cl)c4)c3n2)cc1	nt	nt	i	nt	nt	nt	nt
C/C=C/c1ccc2c(c1)O[C@@H](CN(C)C(=O)Nc1cccc(F)c1)[C@@H](C)CN([C@@H](C)CO)S2(=O)=O	i	i	i	nt	nt	nt	nt
C[C@@H]1CN([C@H](C)CO)C(=O)c2cc(NS(=O)(=O)c3ccc(Cl)cc3)ccc2O[C@@H](C)CCCCO[C@@H]1CN(C)Cc1ccncc1	i	i	i	nt	nt	nt	nt
